Sampled rows, rich in hits. Any-hit rate of the full collection: about 3.8%.
Beta cell apopt – blocks beta cell apoptosis; INS-1E cytokine-induced death, ATP luminescence, 48 h; percent of positive-control rescue, neutral wells zero; protection from apoptosis, % (test concentration not listed); 300,000 tested, 0.8% active;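 active = Every replicate reaches about 75%, or at least half do and their mean reaches it too, limit read from the data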;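 also: 0% = cytokine-treated negative control wells and 100% = positive control rescue; higher means more ATP so stronger rescue from cytokine killing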
CSC inhib – blocks cancer stem cells; cancer stem cell-like cells viability, luminescence; inhibition, % at 7.5 µM; 300,000 tested, 1.1% active; in the data active = inhibition above about 75%; tested in HMLE shEcad cells
ANO1 block – mouse TMEM16A channel inhibition, primary screen; Q8BHY3; HEK293 TMEM16A/YFP iodide influx fluorescence, ionomycin; normalized B-score (activity score, 25-100; higher = stronger inhibition) at 10 µM; 310,000 tested, 1.2% active;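 active = ratio plate-corrected score three or more library SD toward inhibition, starting fluorescence score within five deviations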;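 also: score derived from kinetic fluorescence span divided by baseline fluorescence per well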
Target sequence (Q8BHY3 whole entry, looked up): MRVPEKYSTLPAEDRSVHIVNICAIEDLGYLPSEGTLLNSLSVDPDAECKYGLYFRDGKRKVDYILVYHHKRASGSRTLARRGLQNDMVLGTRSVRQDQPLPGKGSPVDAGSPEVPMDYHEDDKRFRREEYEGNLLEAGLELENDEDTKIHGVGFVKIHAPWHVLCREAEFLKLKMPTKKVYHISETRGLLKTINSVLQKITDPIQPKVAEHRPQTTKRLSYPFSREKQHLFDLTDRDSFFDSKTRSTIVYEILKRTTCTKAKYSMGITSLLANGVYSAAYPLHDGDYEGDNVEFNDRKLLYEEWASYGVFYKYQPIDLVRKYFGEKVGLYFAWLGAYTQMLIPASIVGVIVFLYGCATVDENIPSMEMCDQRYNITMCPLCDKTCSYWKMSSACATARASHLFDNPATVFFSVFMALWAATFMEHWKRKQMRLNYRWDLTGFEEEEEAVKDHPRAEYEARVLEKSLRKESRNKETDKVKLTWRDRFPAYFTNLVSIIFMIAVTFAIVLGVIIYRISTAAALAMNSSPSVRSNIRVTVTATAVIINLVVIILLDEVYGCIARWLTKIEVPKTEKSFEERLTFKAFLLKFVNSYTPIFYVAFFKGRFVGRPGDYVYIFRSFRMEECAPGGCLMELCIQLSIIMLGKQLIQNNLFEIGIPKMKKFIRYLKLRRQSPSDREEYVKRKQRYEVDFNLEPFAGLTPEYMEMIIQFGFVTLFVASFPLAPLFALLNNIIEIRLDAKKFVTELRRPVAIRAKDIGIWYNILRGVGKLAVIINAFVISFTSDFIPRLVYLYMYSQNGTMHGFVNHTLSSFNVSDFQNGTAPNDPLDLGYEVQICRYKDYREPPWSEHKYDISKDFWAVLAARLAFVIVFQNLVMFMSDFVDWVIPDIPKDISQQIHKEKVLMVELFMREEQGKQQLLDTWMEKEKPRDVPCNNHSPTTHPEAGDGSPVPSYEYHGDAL
MC4R antag cAMP – antagonists of human melanocortin 4 receptor (MC4R) | P32245 | MC4R-expressing cells, MTII-stimulated cAMP, LANCE TR-FRET | inhibition, % at 6.5 µM | 360,000 tested, 0.48% active;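 active = inhibition above its plate's cutoff, the mean of tested wells on that plate plus 3 SD, cut at about 29% in these data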;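 also: 0% = Melanotan II alone and 100% = Melanotan II plus saturating MCL0020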
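system = U2OS cells with stable human MC4R expression | also added = Melanotan II challenge after compound preincubation | dosing = one concentration, 6.5 µM nominal | incubation = compound 30 min, challenge 1 h, detection 1 h | measured by = TR-FRET with Eu-cAMP and labeled anti-cAMP, 671 nm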
MC4R ag barr – agonists of human melanocortin 4 receptor (MC4R) beta-arrestin. activation, % at 8.9 µM. 360,000 tested, 0.98% active. AID 540308. U2OS MC4R beta-arrestin complementation, luminescence; percent of melanotan II response, DMSO zero. P32245;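 active = activation above a per-plate cutoff, the mean activation of sample wells on that plate plus 3 SD, cut at about 8% in these data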
ANO1 activ – mouse TMEM16A channel activation, primary screen | HEK293 TMEM16A/YFP-H148Q/I152L, iodide quench fluorescence; stronger effect = lower value | B-score at 10 µM | AID 623877 | Q8BHY3 | 340,000 tested, 0.3% active;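 active = fluorescence-ratio B-score plate-corrected deviation score at least 3 library SD below zero, with starting fluorescence score within 5 deviations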;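 also: channel opened by trigger with iodide after compound preincubation; score built on the fluorescence ratio of max minus min over baseline; more negative score means more quench and so TMEM16A activation or potentiation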
* marks the source's active call; other numbers are inactive results; i = inactive; / = not tested or not shown.

SMILES | Beta cell apopt | CSC inhib | ANO1 block | MC4R antag cAMP | MC4R ag barr | ANO1 activ
CCc1ccc(CN(C)C(=O)c2cc(COc3c(F)cccc3F)on2)cc1 | -8 | 0 | i | 7 | 0 | -26*
O=C(Nc1ccc2nc3n(c(=O)c2c1)CCCCC3)c1c(F)ccc([N+](=O)[O-])c1F | 105* | 116* | i | 17 | -4 | i
Cc1c(C(=O)Nc2nc(-c3ccccn3)cs2)oc2ccccc12 | 84* | 109* | / | 3 | -2 | i
c1ccc(CN2CCN(c3nc(-c4ccccn4)nc4ccccc34)CC2)cc1 | / | 2 | i | 3 | 0 | i
CCCCNC(=O)c1ccc(Cn2c(=S)[nH]c3c([nH]c4ccc(OC)cc43)c2=O)cc1 | 101* | 140* | i | -3 | 0 | i
Oc1c(Cl)cc(CN2CCCCC2)c2cccnc12 | 111* | 87* | i | 7 | -1 | i
CN(C)c1ccc(NC(=S)NC23CC4CC(CC(C4)C2)C3)cc1 | 111* | / | i | -1 | 1 | i
CC1=C(C(=O)N(C)C)CC(CC(=O)NCc2cccc3ccccc23)C(=O)N1Cc1ccccc1 (stereo unspecified) | / | / | / | 2 | -1 | /
Cc1c(N)ccc(-n2nc3ccccc3n2)c1C | / | 4 | i | 6 | 1 | i
NNC(=O)[C@H](Cc1ccccc1)NC(=O)Nc1ccc2c(c1)OCCO2 | -5 | -2 | i | 12 | 1 | i
Cc1ccc(S(=O)(=O)N2C[C@H]3C(=O)C[C@@H](c4cccc(Cl)c4)N(S(=O)(=O)c4ccc(C)cc4)[C@H]3C[C@H]2c2ccc(Cl)cc2)cc1 | / | / | / | -2 | 1 | /
CCCCn1nc(C(=O)NCC2COc3ccccc3O2)c2ccccc2c1=O (stereo unspecified) | 3 | 2 | / | -1 | 0 | i
Cn1c(SCC(=O)Nc2ccc3[nH]c(=O)[nH]c3c2)nnc1-c1ccccc1 | -6 | -8 | i | -1 | -5 | i
CC(C)=CCc1c(O)cc(O)c2c1OC(c1ccc(O)cc1)CC2=O (stereo unspecified) | 0 | 0 | i | 0 | 8 | i
COc1ccc(NC(=O)c2ccco2)cc1NC(=O)c1cccc(F)c1 | / | / | / | 9 | 2 | i
O=C(CNc1cccc(S(=O)(=O)N2CCCC2)c1)Nc1cccc(C(F)(F)F)c1 | 3 | -17 | / | 2 | 1 | i
O=C(COc1ccccc1F)N1N=C(c2cccs2)CC1c1ccco1 (stereo unspecified) | / | / | / | 2 | -1 | i
COC(=O)c1sc2ncccc2c1OCc1c(Cl)cccc1Cl | -5 | 4 | i | -1 | 20* | i
COCc1ccc(C(=O)N2CCCC(Nc3ccc(C(C)C)cc3)C2)o1 (stereo unspecified) | -2 | 0 | i | 16 | -4 | i
COc1ccc(C(=O)/C=C/c2ccc(OC)c(Cn3nnc4ccccc43)c2)cc1 | 3 | 77* | i | 16 | -2 | i
Cc1ccccc1NC(=S)N/N=C/c1ccc(O)cc1O | 87* | 70 | i | -9 | -1 | i
CCCCN1C(=O)/C(=C2\SC(N3CCCCC3)=NC2=O)c2ccccc21 | 80* | 42 | i | -5 | -1 | i
Cc1cccc(C)c1NC(=O)Cn1c(=O)c2cccn2c2ccccc21 | -4 | -11 | i | 4 | 0 | i
CCOC(=O)c1c(C)oc2c1c(C(c1cccnc1)N1CCOCC1)c(O)c1ccccc12 (stereo unspecified) | -21 | 83* | i | 6 | -4 | i
O=[N+]([O-])c1ccc(COc2ccc(-c3[nH]ncc3-c3ccccc3)c(O)c2)cc1 | 25 | 118* | i | 4 | 5 | i
SMILES | Beta cell apopt | CSC inhib | ANO1 block | MC4R antag cAMP | MC4R ag barr | ANO1 activ
COc1cc(OC)c(NC(=O)CC2SC(N)=NC2=O)cc1Cl (stereo unspecified) | / | / | / | -4 | -1 | /
O=C(CSc1nc2ccccc2c(=O)n1CC1CCCO1)NCCc1ccccc1 (stereo unspecified) | 3 | -7 | i | 14 | 1 | i
CCOc1ccc(S(=O)(=O)N(CC)CC)cc1NC(=O)c1ccc(N2CCCC2=O)cc1 | 2 | 24 | i | 0 | 1 | i
Cc1ccc(-c2cn(-c3ccc(OC(F)F)cc3)c3[n+]2CCCCC3)cc1 | 100* | -2 | i | 1 | 4 | i
CC(C)OP(=O)(OC(C)C)C1(NS(=O)(=O)c2ccc(Cl)cc2)C=C(Cl)C(=O)C(Cl)=C1 | 3 | 12 | i | 2 | -3 | i
CCn1c(C)nc2cc(-c3nnc(-c4c(-c5ccccc5)noc4C)o3)ccc21 | 113* | 38 | i | -18 | 1 | i
O=C(N/N=C\c1ccc([N+](=O)[O-])s1)c1cncc(Br)c1 | 84* | 63 | i | -13 | -3 | i
O=S(=O)(c1cccc2cnccc12)N1CCNCC1 | 5 | -7 | i | 11 | 1 | -12*
CN(CC(=O)Nc1ccc(F)cc1)C(=O)c1ccc(OCc2cn3ccccc3n2)cc1 | -4 | / | / | 4 | 0 | i
O=C(NCc1cccnc1)c1cc(-c2ccco2)on1 | 101* | -9 | i | 7 | 1 | i
N#Cc1ccc(N/N=C/c2cn(-c3ccccc3)nc2-c2ccccc2)c([N+](=O)[O-])c1 | 87* | 56 | i | 8 | -1 | i
COc1ccc(/C=C2/C(=O)N(c3nc4ccccc4s3)N=C2CSc2ccc(Cl)cc2)cc1 | -1 | 92* | i | 4 | 2 | i
CCCN1CCN(C(=O)C2CCN(S(=O)(=O)c3c(C)noc3/C=C/c3ccc(C)cc3)CC2)CC1 | 12 | -17 | i | 7 | 2 | i
CCC1(c2ccc(F)cc2)NC(=O)N(CC(=O)NC2CCCC(C)C2C)C1=O (stereo unspecified) | -2 | -6 | / | 3 | -1 | i
COCCn1c(C)cc(/C=C(\C#N)C(=O)OCC(=O)Nc2ccc(S(N)(=O)=O)cc2)c1C | / | / | / | -2 | -2 | i
O=C(COC(=O)CCS(=O)(=O)c1ccccc1)Nc1ccc(N2CCCCC2)cc1 | -7 | -10 | / | 23 | 1 | i
O=C(Nc1ccc(Cl)cc1)N1CCC(c2nc(-c3ccccc3Cl)no2)CC1 | 8 | -7 | i | 21 | 9.0* | i
Cc1cc(S(=O)(=O)c2ccc([N+](=O)[O-])cn2)ccc1Br | 17 | 98* | i | 4 | -2 | i
O=C(CCc1c[nH]c2ccccc12)NCC(=O)Nc1ccc(F)c(F)c1F | -1 | -2 | i | 14 | -2 | -6.3*
Cc1ccc(/C=N/Nc2ncc(Cl)cc2Cl)s1 | 10 | 47 | 25* | -7 | -2 | i
O=C(COc1ccc(C(=O)c2ccccc2)cc1)NC1CCCCCC1 | 0 | -9 | i | 19 | 4 | i

Compound activity as filed in PubChem BioAssay.
